This is an account of results in ChEMBL document CHEMBL1153492, “Design, synthesis, and structure-activity relationships of 1,3-dihydrobenzimidazol-2-one analogues as anti-HIV agents” (Bioorg Med Chem, 2009).

Structures are written as SMILES.

Series [1] deals with Human immunodeficiency virus 1. Kind of series: Antiviral activity against HIV1 3B infected in human MT4 cells assessed as reduction of virus-induced cytopathic effect after 5 days. Type of series: functional, organism-based. As to conditions: Human immunodeficiency virus 1, 3B, MT4, 120 h. In short, it runs like this: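 MT-4 cells infected with HIV-1 IIIB at about 100-times the CCID50 per ml of cell suspension, plated and mixed with compound, then incubated at 37 °C for 5 days. Viable cell number was then determined. EC50 is the concentration that reduces virus-induced cytopathicity by 50%.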
On the technique in general: Cytopathic effects are the visible damage that an infection or toxin causes in cultured cells.

Series [2] addresses Human immunodeficiency virus type 1 reverse transcriptase (Human immunodeficiency virus 1, UniProt Q72547). Description: Inhibition of HIV1 recombinant RNA-dependent DNA polymerase activity of reverse transcriptase assessed as incorporation of radioactive dTTP into poly(rA)/oligo(dT).
A short description of series [3]: Selectivity index, CC50 for human MT4 cells to EC50 for HIV1 3B. As to conditions: read-out: Ratio CC50/EC50. Type of series: toxicity, cell-based.
Series [4] can be described thus: Cytotoxicity against human MT4 cells after 5 days. Format: cell-based. The procedure, abridged: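 Run in MT-4 cells in parallel with the HIV-1 IIIB cytopathicity assay, with 37 °C incubation for 5 days and a read-out of viable MT-4 cell number.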

On to `O=C(CCl)Nc1ccc(Cl)cc1NS(=O)(=O)c1c(Cl)cccc1Cl`, for which the EC50 (in general, the midpoint of the concentration-response curve) in series [1] stood at 1.5 µM. The IC50 (usually the concentration that inhibits the measured activity by half) in series [2] was determined as 32.7 µM. Besides, the selectivity ratio in series [3] was determined as 107. It took 160 µM to reach half-maximal cytotoxicity in series [4] (CC50 at 120 h).

For `O=C(CCl)Nc1ccc(Cl)cc1NS(=O)(=O)c1cc(Cl)cc(Cl)c1`, in series [1], the EC50 was 8.99 µM. In series [2], the IC50 turned out to be 15.9 µM. Further, the selectivity ratio in series [3] is over 32. The CC50 (usually the concentration that lowers cell viability or growth by half) at 120 h in series [4] is over 292 µM.

Take `O=c1[nH]c2ccc(Cl)cc2n1S(=O)(=O)c1c(Cl)cccc1Cl`: in series [1], the EC50 was 1.52 µM. Also, the IC50 in series [2] was over 100 µM. Also, the selectivity ratio in series [3] was over 218. This molecule displayed a CC50 at 120 h in series [4] of over 331 µM.

For the molecule `O=C1CN(S(=O)(=O)c2cccc(F)c2)c2cc(Cl)ccc2N1`, in series [1], the half-maximal effective concentration (EC50) came out at 7.04 µM. Also, the IC50 in series [2] was over 40 µM. For the same molecule, the selectivity ratio in series [3] stood at 27. Further, the CC50 at 120 h in series [4] is 189 µM.

With `O=c1[nH]c2ccc(Cl)cc2n1S(=O)(=O)c1ccccc1F`, the EC50 in series [1] came out at 0.23 µM. The IC50 in series [2] turned out to be 0.85 µM. Besides, the selectivity ratio in series [3] is over 1660. The same molecule showed a CC50 at 120 h in series [4] of over 383 µM.

As for `O=C1CN(S(=O)(=O)c2c(F)cccc2F)c2cc(Cl)ccc2N1`, the EC50 in series [1] came out at 20.7 µM. Further, the IC50 in series [2] was over 40 µM. For the same molecule, the selectivity ratio in series [3] stood at 9. In series [4], this molecule yielded a CC50 at 120 h of 180 µM.

For `O=C1CN(S(=O)(=O)c2ccccc2F)c2cc(Cl)ccc2N1`, in series [1], the EC50 worked out at 6.1 µM. The IC50 in series [2] was over 40 µM. The selectivity ratio in series [3] was determined as 32. Further, the CC50 at 120 h in series [4] turned out to be 197 µM.

`Cc1cc(C)cc(S(=O)(=O)N2CC(=O)Nc3ccc(Cl)cc32)c1`: the EC50 in series [1] worked out at 0.1 µM. Moreover, the IC50 in series [2] is over 40 µM. Besides, the selectivity ratio in series [3] is 782. The molecule also gave a CC50 at 120 h in series [4] of 80.6 µM.

Consider `O=C1CN(S(=O)(=O)c2cc(F)cc(F)c2)c2cc(Cl)ccc2N1`, for which, in series [1], the EC50 came out at 14 µM. Further, in series [2], the IC50 was over 40 µM. Moreover, the selectivity ratio in series [3] was 13. Besides, the CC50 at 120 h in series [4] turned out to be 187 µM.

Take `N#Cc1cccc(S(=O)(=O)Nc2cc(Cl)ccc2NC(=O)CCl)c1`: in series [1], the EC50 was over 156 µM. Besides, the IC50 in series [2] amounted to 284 µM. Further, the selectivity ratio in series [3] is under 1. In addition, the CC50 at 120 h in series [4] was over 156 µM.

For `O=C1CN(S(=O)(=O)c2cc(Cl)cc(Cl)c2)c2cc(Cl)ccc2N1`, in series [1], the EC50 was 26.7 µM. Further, in series [2], the IC50 was over 40 µM. In addition, in series [3], the selectivity ratio is over 8. Further, the 50% cytotoxic concentration (CC50) at 120 h in series [4] was at least 206 µM.

Turning to `O=c1[nH]c2ccc(Cl)cc2n1S(=O)(=O)c1ccc(F)cc1`, the EC50 in series [1] came to 36 µM. Further, the IC50 in series [2] is over 40 µM. The selectivity ratio in series [3] is at least 10. Moreover, the cytotoxic concentration (CC50) at 120 h in series [4] was at least 355 µM.

For `O=C1CN(S(=O)(=O)c2c(Cl)cccc2Cl)c2cc(Cl)ccc2N1`, the EC50 in series [1] turned out to be 1.09 µM. The IC50 in series [2] was 1.67 µM. Besides, the selectivity ratio in series [3] is over 293. In addition, the CC50 at 120 h in series [4] was over 319 µM.

`O=c1[nH]c2ccc(Cl)cc2n1S(=O)(=O)c1cc(Cl)cc(Cl)c1`: in series [1], the EC50 worked out at 0.048 µM. Besides, the IC50 in series [2] was 0.003 µM. Moreover, in series [3], the selectivity ratio is 3740. In series [4], this molecule displayed a CC50 at 120 h of 179 µM.

`O=C1CN(S(=O)(=O)c2ccc(F)cc2)c2cc(Cl)ccc2N1`: in series [1], the EC50 was over 172 µM. For the same molecule, the IC50 in series [2] is over 40 µM. In series [3], the selectivity ratio was under 1. The CC50 at 120 h in series [4] stood at 172 µM.

On to `N#Cc1cccc(S(=O)(=O)n2c(=O)[nH]c3ccc(Cl)cc32)c1`, for which the EC50 in series [1] is 0.149 µM. Besides, in series [2], the IC50 was 0.36 µM. The selectivity ratio in series [3] turned out to be 1360. Besides, in series [4], the CC50 at 120 h came out at 205 µM.

Consider `Cc1cc(C)cc(S(=O)(=O)Nc2cc(Cl)ccc2NC(=O)CCl)c1`, for which, in series [1], the EC50 turned out to be 0.047 µM. The IC50 in series [2] was 3.36 µM. Besides, the selectivity ratio in series [3] was determined as 747. The molecule also yielded a CC50 at 120 h in series [4] of 35.1 µM.

As for `N#Cc1cccc(S(=O)(=O)N2CC(=O)Nc3ccc(Cl)cc32)c1`, the EC50 in series [1] was at least 47.7 µM. Further, the half-maximal inhibitory concentration (IC50) in series [2] is over 40 µM. For the same molecule, in series [3], the selectivity ratio was at most 4. Moreover, in series [4], the CC50 at 120 h is 186 µM.

Regarding `O=C(CCl)Nc1ccc(Cl)cc1NS(=O)(=O)c1c(F)cccc1F`, the EC50 in series [1] stood at 6.96 µM. Further, in series [2], the IC50 is 30.4 µM. Besides, the selectivity ratio in series [3] stood at 25. In addition, the CC50 at 120 h in series [4] is 175 µM.

Take `O=C(CCl)Nc1ccc(Cl)cc1NS(=O)(=O)c1cc(F)cc(F)c1`: the EC50 in series [1] came out at 11.2 µM. The IC50 in series [2] was found to be 27.8 µM. Besides, in series [3], the selectivity ratio was 16. The same molecule displayed a CC50 at 120 h in series [4] of 179 µM.

Consider `O=c1[nH]c2ccc(Cl)cc2n1S(=O)(=O)c1cccc(F)c1`, for which the 50% effective concentration (EC50) in series [1] was 0.043 µM. Moreover, the IC50 in series [2] stood at 0.132 µM. Besides, the selectivity ratio in series [3] is 2960. The CC50 at 120 h in series [4] was determined as 128 µM.

In turn, `O=C1Nc2ccc(Cl)cc2[C@@](C#CC2CC2)(C(F)(F)F)O1` [EFAVIRENZ] yielded a CC50 at 120 h in series [4] of over 6 µM.

In series [4], `Cc1ccnc2c1NC(=O)c1cccnc1N2C1CC1` [NEVIRAPINE] had a CC50 at 120 h of over 15 µM.
